Reference: ChEMBL document CHEMBL1275561, “In vitro activities of doripenem, a new broad-spectrum carbapenem, against recently collected clinical anaerobic isolates, with emphasis on the Bacteroides fragilis group” (2008)
Converted amounts (≈) assume the structure as drawn.

Experiments:
Assay type in all cases: functional
Parvimonas micra = assay: Antimicrobial activity against Micromonas micros by agar dilution method
Outline: (§1)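 Gram-positive anaerobes were tested by CLSI agar dilution on brucella agar enriched with 5% lysed defibrinated sheep blood and 1 μg/ml vitamin K1. Inoculum was log-phase growth at 0.5 McFarland, about 10^5 CFU/spot by replicator. Incubation was anaerobic, 37°C, 48 h. MIC was the lowest concentration with a marked growth change versus the drug-free plate. Eubacterium lentum ATCC 43055 was the control, and tests were repeated if it fell outside the CLSI range.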

Finegoldia magna [1] = assay: Antimicrobial activity against Finegoldia magna assessed as resistant isolates by agar dilution method
Outline: (§2)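 Agar dilution following CLSI on brucella agar with 5% lysed defibrinated sheep blood and 1 μg/ml vitamin K1, plates made on test day. Log-phase cells at 0.5 McFarland, about 10^5 CFU/spot by Steers replicator, 48 h anaerobic at 37°C. MIC read as the lowest concentration causing a marked growth change versus control. Resistance counted by CLSI anaerobe breakpoints. Eubacterium lentum ATCC 43055 served as control.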

Clostridium perfringens = assay: Antimicrobial activity against Clostridium perfringens by agar dilution method
[2] = test system: Peptoniphilus asaccharolyticus; assay: Antimicrobial activity against Peptoniphilus asaccharolyticus assessed as resistant isolates by agar dilution method; conditions: pooled result: one value given for 4 cell lines, strains, targets or settings; outline: as §2
Anaerococcus prevotii = assay: Antimicrobial activity against Anaerococcus prevotii by agar dilution method; outline: as §1
Cutibacterium acnes [3] = assay: Antimicrobial activity against Propionibacterium acnes assessed as resistant isolates by agar dilution method; outline: as §2
Peptostreptococcus sp. = assay: Antimicrobial activity against Peptostreptococcus sp. by agar dilution method
Outline: (§3)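 Log-phase isolates were adjusted to 0.5 McFarland, and about 10^5 CFU/spot was delivered by Steers replicator. Plates were incubated anaerobically at 37°C for 48 h. MIC was the lowest concentration giving a marked growth change versus the control plate. Eubacterium lentum ATCC 43055 was the QC strain, with repeats when out of range.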

Clostridium tertium = assay: Antimicrobial activity against Clostridium tertium by agar dilution method
Finegoldia magna [4] = assay: Antimicrobial activity against Finegoldia magna by agar dilution method; outline: as §1
Cutibacterium acnes [5] = assay: Antimicrobial activity against Propionibacterium acnes by agar dilution method; outline: as §3
[Clostridium] innocuum [6] = Antimicrobial activity against Clostridium innocuum by agar dilution method
[7] = test system: Peptoniphilus asaccharolyticus; assay: Antimicrobial activity against Peptoniphilus asaccharolyticus by agar dilution method; outline: as §1
[Clostridium] innocuum [8] = Antimicrobial activity against Clostridium innocuum assessed as resistant isolates by agar dilution method; conditions: pooled result: one value given for 4 cell lines, strains, targets or settings
Propionibacterium [9] = assay: Antimicrobial activity against Propionibacterium sp. assessed as resistant isolates by agar dilution method; outline: as §2
Propionibacterium [10] = assay: Antimicrobial activity against Propionibacterium sp. by agar dilution method; outline: as §3
Clostridioides difficile = assay: Antimicrobial activity against Clostridium difficile by agar dilution method
Clostridium subterminale = assay: Antimicrobial activity against Clostridium subterminale by agar dilution method
[11] = test system: Clostridium paraputrificum; assay: Antimicrobial activity against Clostridium paraputrificum by agar dilution method
Bacteroides eggerthii [12] = assay: Antimicrobial activity against Bacteroides eggerthii by agar dilution method
Outline: (§4)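 CLSI agar dilution on enriched brucella agar (5% lysed defibrinated sheep blood, 1 μg/ml vitamin K1), with drug plates made on the test day. Log-phase cells were adjusted to 0.5 McFarland, and about 10^5 CFU/spot was delivered by Steers replicator. Plates were incubated anaerobically at 37°C for 48 h. MIC was the lowest concentration giving a marked growth change versus the control plate. Controls were B. fragilis ATCC 25285 and B. thetaiotaomicron ATCC 29741.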

Parabacteroides merdae [13] = assay: Antimicrobial activity against Bacteroides merdae assessed as resistant isolates by agar dilution method
Outline: (§5)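 CLSI agar dilution on enriched brucella agar (5% lysed defibrinated sheep blood, 1 μg/ml vitamin K1), plates made on test day. Log-phase inocula adjusted to 0.5 McFarland; about 10^5 CFU/spot by Steers replicator. Incubated anaerobically at 37°C for 48 h. MIC was the lowest concentration giving a marked change in growth versus the drug-free control plate. Resistance rates used CLSI anaerobe breakpoints. Controls were B. fragilis ATCC 25285 and B. thetaiotaomicron ATCC 29741.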

Bacteroides ovatus [14] = assay: Antimicrobial activity against Bacteroides ovatus assessed as resistant isolates by agar dilution method; outline: as §5
Bacteroides ovatus [15] = assay: Antimicrobial activity against Bacteroides ovatus by agar dilution method; outline: as §4
Bacteroides eggerthii [16] = assay: Antimicrobial activity against Bacteroides eggerthii assessed as resistant isolates by agar dilution method; outline: as §5
Bacteroides nordii [17] = assay: Antimicrobial activity against Bacteroides nordii by agar dilution method; outline: as §4
[18] = test system: Bacteroides thetaiotaomicron; assay: Antimicrobial activity against Bacteroides thetaiotaomicron by agar dilution method; outline: as §4
Phocaeicola vulgatus [19] = assay: Antimicrobial activity against Bacteroides vulgatus by agar dilution method; outline: as §4
Phocaeicola vulgatus [20] = assay: Antimicrobial activity against Bacteroides vulgatus assessed as resistant isolates by agar dilution method; outline: as §5
Parabacteroides merdae [21] = assay: Antimicrobial activity against Bacteroides merdae by agar dilution method; outline: as §4
Bacteroides caccae [22] = assay: Antimicrobial activity against Bacteroides caccae assessed as resistant isolates by agar dilution method; outline: as §5
Bacteroides fragilis [23] = assay: Antimicrobial activity against Bacteroides fragilis by agar dilution method; outline: as §4
[24] = test system: Parabacteroides distasonis; assay: Antimicrobial activity against Bacteroides distasonis assessed as resistant isolates by agar dilution method; outline: as §5
[25] = test system: Parabacteroides distasonis; assay: Antimicrobial activity against Bacteroides distasonis by agar dilution method; outline: as §4
Bacteroides nordii [26] = assay: Antimicrobial activity against Bacteroides nordii assessed as resistant isolates by agar dilution method; outline: as §5
Bacteroides uniformis [27] = assay: Antimicrobial activity against Bacteroides uniformis assessed as resistant isolates by agar dilution method; outline: as §5
Bacteroides uniformis [28] = assay: Antimicrobial activity against Bacteroides uniformis by agar dilution method; outline: as §4
[29] = test system: Bacteroides thetaiotaomicron; assay: Antimicrobial activity against Bacteroides thetaiotaomicron assessed as resistant isolates by agar dilution method; outline: as §5
Bacteroides caccae [30] = assay: Antimicrobial activity against Bacteroides caccae by agar dilution method; outline: as §4
Bacteroides fragilis [31] = assay: Antimicrobial activity against Bacteroides fragilis assessed as resistant isolates by agar dilution method; outline: as §5

SMILES: CN[C@H](CC(C)C)C(=O)N[C@H]1C(=O)N[C@@H](CC(N)=O)C(=O)N[C@H]2C(=O)N[C@H]3C(=O)N[C@H](C(=O)N[C@H](C(=O)O)c4cc(O)cc(O)c4-c4cc3ccc4O)[C@H](O)c3ccc(c(Cl)c3)Oc3cc2cc(c3O[C@@H]2O[C@H](CO)[C@@H](O)[C@H](O)[C@H]2O[C@H]2C[C@](C)(N)[C@H](O)[C@H](C)O2)Oc2ccc(cc2Cl)[C@H]1O [VANCOMYCIN]
- MIC50 (Parvimonas micra): 1 µg/mL (≈ 0.69 µM)
- MIC90 (Parvimonas micra): 2 µg/mL (≈ 1.38 µM)
- Activity (Finegoldia magna [1]): 0%
- MIC (Clostridium perfringens): 1 µg/mL (≈ 0.69 µM)
- MIC50 (Clostridium perfringens): 1 µg/mL (≈ 0.69 µM)
- MIC90 (Clostridium perfringens): 2 µg/mL (≈ 1.38 µM)
- Activity [2]: 2.4%
- MIC50 (Anaerococcus prevotii): 1 µg/mL (≈ 0.69 µM)
- MIC90 (Anaerococcus prevotii): 2 µg/mL (≈ 1.38 µM)
- Activity (Cutibacterium acnes [3]): 0%
- MIC50 (Peptostreptococcus sp.): 1 µg/mL (≈ 0.69 µM)
- MIC90 (Peptostreptococcus sp.): 2 µg/mL (≈ 1.38 µM)
- MIC50 (Clostridium tertium): 8 µg/mL (≈ 5.52 µM)
- MIC90 (Clostridium tertium): 16 µg/mL (≈ 11 µM)
- MIC50 (Finegoldia magna [4]): 1 µg/mL (≈ 0.69 µM)
- MIC90 (Finegoldia magna [4]): 1 µg/mL (≈ 0.69 µM)
- MIC (Cutibacterium acnes [5]): 1 µg/mL (≈ 0.69 µM)
- MIC50 (Cutibacterium acnes [5]): 1 µg/mL (≈ 0.69 µM)
- MIC90 (Cutibacterium acnes [5]): 1 µg/mL (≈ 0.69 µM)
- MIC50 ([Clostridium] innocuum [6]): 8 µg/mL (≈ 5.52 µM)
- MIC90 ([Clostridium] innocuum [6]): 16 µg/mL (≈ 11 µM)
- MIC50 [7]: 1 µg/mL (≈ 0.69 µM)
- MIC90 [7]: 2 µg/mL (≈ 1.38 µM)
- Activity ([Clostridium] innocuum [8]): 0%
- Activity (Propionibacterium [9]): 0%
- MIC (Propionibacterium [10]): 1 µg/mL (≈ 0.69 µM)
- MIC50 (Propionibacterium [10]): 1 µg/mL (≈ 0.69 µM)
- MIC90 (Propionibacterium [10]): 1 µg/mL (≈ 0.69 µM)
- MIC (Clostridioides difficile): 1 µg/mL (≈ 0.69 µM)
- MIC50 (Clostridium subterminale): 8 µg/mL (≈ 5.52 µM)
- MIC90 (Clostridium subterminale): 16 µg/mL (≈ 11 µM)
- MIC50 [11]: 8 µg/mL (≈ 5.52 µM)
- MIC90 [11]: 16 µg/mL (≈ 11 µM)

SMILES: COc1c(N2C[C@@H]3CCCN[C@@H]3C2)c(F)cc2c(=O)c(C(=O)O)cn(C3CC3)c12 [MOXIFLOXACIN]
- MIC50 (Bacteroides eggerthii [12]): 2 µg/mL (≈ 4.98 µM)
- MIC90 (Bacteroides eggerthii [12]): 16 µg/mL (≈ 39.9 µM)
- Activity (Parabacteroides merdae [13]): 40%
- Activity (Finegoldia magna [1]): 40%
- Activity (Bacteroides ovatus [14]): 40%
- MIC50 (Bacteroides ovatus [15]): 2 µg/mL (≈ 4.98 µM)
- MIC90 (Bacteroides ovatus [15]): 32 µg/mL (≈ 79.7 µM)
- Activity (Bacteroides eggerthii [16]): 40%
- MIC50 (Bacteroides nordii [17]): 2 µg/mL (≈ 4.98 µM)
- MIC90 (Bacteroides nordii [17]): 16 µg/mL (≈ 39.9 µM)
- Activity [2]: 14.8%
- MIC50 (Anaerococcus prevotii): 0.5 µg/mL (≈ 1.25 µM)
- MIC90 (Anaerococcus prevotii): 16 µg/mL (≈ 39.9 µM)
- MIC50 [18]: 4 µg/mL (≈ 9.96 µM)
- MIC90 [18]: 32 µg/mL (≈ 79.7 µM)
- Activity (Cutibacterium acnes [3]): 0%
- MIC50 (Peptostreptococcus sp.): 0.5 µg/mL (≈ 1.25 µM)
- MIC90 (Peptostreptococcus sp.): 16 µg/mL (≈ 39.9 µM)
- MIC50 (Phocaeicola vulgatus [19]): 8 µg/mL (≈ 19.9 µM)
- MIC90 (Phocaeicola vulgatus [19]): 64 µg/mL (≈ 159 µM)
- MIC50 (Cutibacterium acnes [5]): 0.25 µg/mL (≈ 0.623 µM)
- MIC90 (Cutibacterium acnes [5]): 0.5 µg/mL (≈ 1.25 µM)
- Activity (Phocaeicola vulgatus [20]): 48.4%
- MIC50 (Parabacteroides merdae [21]): 2 µg/mL (≈ 4.98 µM)
- MIC90 (Parabacteroides merdae [21]): 16 µg/mL (≈ 39.9 µM)
- Activity (Bacteroides caccae [22]): 50%
- MIC50 (Bacteroides fragilis [23]): 1 µg/mL (≈ 2.49 µM)
- MIC90 (Bacteroides fragilis [23]): 8 µg/mL (≈ 19.9 µM)
- Activity [24]: 53.3%
- Activity (Propionibacterium [9]): 0%
- MIC (Propionibacterium [10]): 0.25 µg/mL (≈ 0.623 µM)
- MIC50 (Propionibacterium [10]): 0.25 µg/mL (≈ 0.623 µM)
- MIC90 (Propionibacterium [10]): 0.5 µg/mL (≈ 1.25 µM)
- MIC50 [25]: 8 µg/mL (≈ 19.9 µM)
- MIC90 [25]: 16 µg/mL (≈ 39.9 µM)
- Activity (Bacteroides nordii [26]): 40%
- Activity (Bacteroides uniformis [27]): 14.3%
- MIC50 (Bacteroides uniformis [28]): 4 µg/mL (≈ 9.96 µM)
- MIC90 (Bacteroides uniformis [28]): 64 µg/mL (≈ 159 µM)
- Activity [29]: 30.8%
- MIC50 (Bacteroides caccae [30]): 4 µg/mL (≈ 9.96 µM)
- MIC90 (Bacteroides caccae [30]): 16 µg/mL (≈ 39.9 µM)
- Activity (Bacteroides fragilis [31]): 29.3%
